Active and inactive are the calls of the source.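 Rule for the calls, unless noted: active = GFP response above 150% of the DMSO level; inconclusive = fewer than 70 events counted for a yeast strain; inactive = the rest.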
Columns and labels:
[1] = hit retest on RPL19A-GFP reporter strain – cell-based, S. cerevisiae, flow cytometry, cherry picks, mother/daughter gates, confirmation (AID 2270;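 active = GFP response below 50% of the DMSO control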); settings: 3 h, at 10 µM, stronger effect = lower value, 100 = same GFP as DMSO wells
[2] = yeast TOR pathway reporter LAP4-GFP change – cell-based, cherry picks, flow cytometry, mother/daughter gates, confirmation (AID 2271;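 active = GFP response above 150% of the DMSO control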;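 note: ratio of sample to DMSO plate mean so 100% equals DMSO level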); settings: S. cerevisiae LAP4-GFP strain, 3 h, at 10 µM, stronger effect = higher value, 100 means same as DMSO control
Procedure, shortened: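 material = Alexa 633-stained baker's yeast GFP-fusion strain | amount = 0.2 OD600 cells | schedule = 30 °C, 3 h compound incubation, rotating | signal = GFP by flow cytometry | measure = per-gate (all, mother, daughter) GFP response vs DMSO | controls = positive rapamycin (400 ng/mL), negative DMSO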

[3] = TOR pathway reporter MEP2-GFP, retest of hits – S. cerevisiae, flow cytometry GFP, cherry picks, confirmation (AID 2272;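 active = GFP response above 150% of the DMSO control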;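 note: ratio of well signal to plate DMSO mean so 100% equals DMSO level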); settings: S. cerevisiae MEP2-GFP strain, 3 h, at 10 µM, stronger effect = higher value
[4] = yeast AGP1-GFP fluorescence change, single-dose – cell-based, flow cytometry, S. cerevisiae, cherry picks, confirmation (AID 2273);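 note: median GFP channel fluorescence over the whole cell population gate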; settings: S. cerevisiae AGP1-GFP strain, 3 h, at 10 µM
[5] = TOR pathway CIT2 reporter hit retest – S. cerevisiae, GFP fusion, cherry picks, mother/daughter gates, confirmation (AID 2274); settings: S. cerevisiae CIT2-GFP strain, flow cytometry, 3 h, at 10 µM, stronger effect = higher value
[6] = measured here: daughter cell gate
[7] = measured here: mother cell gate
[8] = measured here: daughter cell gate response
[9] = measured here: mother cell gate response

| SMILES | GFP response vs DMSO [1] | GFP response vs DMSO [1, 6] | GFP response vs DMSO [1, 7] | GFP response relative to DMSO [2] | GFP response relative to DMSO [2, 8] | GFP response relative to DMSO [2, 9] | GFP response vs DMSO [3] | GFP response, % of DMSO [4] | GFP response, % of DMSO [5] | GFP response, % of DMSO [5, 6] | GFP response, % of DMSO [5, 7] |
| --- | --- | --- | --- | --- | --- | --- | --- | --- | --- | --- | --- |
| Cc1ccc(C(=O)Oc2oc(-c3ccccc3)nc2C=Nc2ccc(N(C)C)cc2)cc1 | 98.2% (inactive) | 99.4% | 98.8% | 94.9% (inactive) | 98.2% | 93% | 105% (inactive) | 101% (inactive) | 113% (inactive) | 114% | 114% |
| Cc1ccc(Nc2c(-c3ccccn3)nc3ccc(C)cn23)cc1 | 97.4% (inactive) | 106% | 98.6% | 148% (inactive) | 137% | 153% | 108% (inactive) | 82.9% (inactive) | 105% (inactive) | 121% | 93.3% |
| Cc1ccc(C(=O)Sc2cccccc2=O)cc1 | 101% (inactive) | 99.4% | 99% | 313% (active) | 281% | 315% | 132% (inactive) | 104% (inactive) | 90.9% (inactive) | 93.7% | 84.8% |
| Cc1ccc(/C=C/C(=O)c2ccc(C)cc2)cc1 | 97.2% (inactive) | 96.2% | 99.3% | 98.8% (inactive) | 99.3% | 96.5% | 99.5% (inactive) | 98.2% (inactive) | 102% (inactive) | 102% | 103% |
| Cc1ccc2c(c1)/C(=C/c1ccc(F)cc1)C(=O)N2 | 94.5% (inactive) | 92.2% | 92.7% | 124% (inactive) | 110% | 123% | 108% (inactive) | 98.4% (inactive) | 95.8% (inactive) | 97.6% | 94.9% |
| COc1cc(/C=C/C(=O)c2c(O)ccc3c(C)cc(=O)oc23)ccc1O | 95% (inactive) | 94.4% | 95.8% | 124% (inactive) | 120% | 130% | 98.3% (inactive) | 92.5% (inactive) | 96.9% (inactive) | 101% | 93.8% |
| COc1ccc(/C=C2/C(=O)ON=C2c2ccccc2)cc1OC | 102% (inactive) | 107% | 99.2% | 101% (inactive) | 102% | 99.5% | 102% (inactive) | 101% (inactive) | 102% (inactive) | 106% | 95.6% |
| CCS(=O)(=O)Nc1cccc(C2=NN(S(C)(=O)=O)C(c3ccccc3)C2)c1 (configuration not stated) | 100% (inactive) | 101% | 100% | 110% (inactive) | 105% | 112% | 120% (inactive) | 112% (inactive) | 111% (inactive) | 112% | 110% |
| COC(=O)Nc1c(-c2ccccc2)nc2ccc(C)cn12 | 101% (inactive) | 98.7% | 102% | 96.2% (inactive) | 97.2% | 98.3% | 102% (inactive) | 103% (inactive) | 104% (inactive) | 101% | 107% |
| CCn1c(=O)c(C(=O)Nc2nc3ccccc3[nH]2)c(O)c2ccccc21 | 82.3% (inactive) | 87.3% | 67% | 169% (active) | 109% | 185% | 159% (inactive) | 96.2% (inactive) | 128% (inactive) | 99.1% | 109% |
| O=S(=O)(c1ccc(-c2ccccc2)cc1)N1CCOCC1 | 96.7% (inactive) | 96.1% | 94.8% | 97.7% (inactive) | 97.5% | 97.4% | 103% (inactive) | 99.5% (inactive) | 95.8% (inactive) | 95.8% | 93.8% |
| O=C(CCc1nc(-c2ccccc2)no1)Nc1cc(C(F)(F)F)ccc1Cl | 105% (inactive) | 105% | 103% | 91.9% (inactive) | 91% | 92% | 105% (inactive) | 102% (inactive) | 112% (inactive) | 108% | 110% |
| O=C(CCc1ccc(S(=O)(=O)N2CCOCC2)cc1)Oc1ccccc1 | 99.6% (inactive) | 101% | 99.2% | 111% (inactive) | 112% | 109% | 123% (inactive) | 97.2% (inactive) | 110% (inactive) | 110% | 109% |
| CCN(CC)C(=O)c1ccc2c3c(cccc13)C(=O)N(CCc1ccc(OC)c(OC)c1)C2=O | 98.8% (inactive) | 99.3% | 98.8% | 108% (inactive) | 97.9% | 109% | 99.5% (inactive) | 95.2% (inactive) | 96.4% (inactive) | 98.3% | 94.5% |
| COc1ccc(/C=C/C(=O)c2ccccc2O)cc1 | 96.8% (inactive) | 96.7% | 98.8% | 102% (inactive) | 99.3% | 99.5% | 102% (inactive) | 102% (inactive) | 99.3% (inactive) | 100% | 98% |
| Cc1cc(O)c(C(=O)/C=C/c2ccc(C(C)C)cc2)c(=O)o1 | 95.4% (inactive) | 93.9% | 96.6% | 104% (inactive) | 104% | 106% | 96.2% (inactive) | 100% (inactive) | 98.3% (inactive) | 99.1% | 97.3% |
| COc1cc(SSc2cc(OC)cc([N+](=O)[O-])c2N)c(N)c([N+](=O)[O-])c1 | 89% (inactive) | 78.4% | 80.4% | 265% (active) | 153% | 252% | 118% (inactive) | 124% (inactive) | 145% (inactive) | 112% | 143% |
| COc1ccc(CN2CCN(c3ncccn3)CC2)c(C)c1C | 96.2% (inactive) | 98.1% | 95.2% | 100% (inactive) | 101% | 100% | 99.3% (inactive) | 100% (inactive) | 100% (inactive) | 101% | 102% |
| CCN(CC)CCCN(C(=O)c1ccc(Br)cc1)c1nc(-c2ccc(OC)cc2)cs1 | 96.5% (inactive) | 97.3% | 96.9% | 95.3% (inactive) | 99% | 94.4% | 101% (inactive) | 97.9% (inactive) | 95.8% (inactive) | 95.8% | 98.2% |
| CS(=O)(=O)N1N=C(c2ccc(Br)cc2)CC1c1ccc2c(c1)OCO2 (configuration not stated) | 102% (inactive) | 101% | 102% | 105% (inactive) | 104% | 104% | 114% (inactive) | 99.3% (inactive) | 109% (inactive) | 111% | 107% |
| Cc1ccc2[nH]c3c(=O)n(CC(=O)N4CCN(C)CC4)ncc3c2c1 | 95% (inactive) | 93.4% | 96.2% | 95.4% (inactive) | 96% | 96.1% | 98.3% (inactive) | 99.3% (inactive) | 101% (inactive) | 103% | 101% |
| CC(C)n1c(=S)[nH]c2c1c(=O)[nH]c(=O)n2C | 98.8% (inactive) | 97.3% | 99.8% | 99.8% (inactive) | 102% | 101% | 100% (inactive) | 104% (inactive) | 100% (inactive) | 99.7% | 102% |
| CC(=O)c1sc2nc(C)c3c(c2c1N)CCCC3 | 89.4% (inactive) | 88.5% | 89.3% | 111% (inactive) | 104% | 115% | 101% (inactive) | 98.2% (inactive) | 91.7% (inactive) | 88.7% | 92.6% |
| CCn1c(=O)c(C(=O)NCCc2ccccc2)c(O)c2ccccc21 | 98.5% (inactive) | 99.8% | 98.8% | 95.3% (inactive) | 96% | 97.4% | 103% (inactive) | 108% (inactive) | 98.6% (inactive) | 99.3% | 98.2% |
| COc1ccc(-c2noc(-c3cccc(Cl)c3)n2)cc1OC | 98% (inactive) | 97.3% | 97.6% | 102% (inactive) | 101% | 101% | 102% (inactive) | 96.2% (inactive) | 99.3% (inactive) | 102% | 96.8% |
| COc1cc(/C=C2\N=C(C)OC2=O)cc(Cl)c1OC(C)=O | 107% (inactive) | 109% | 102% | 117% (inactive) | 115% | 118% | 105% (inactive) | 99.8% (inactive) | 108% (inactive) | 112% | 103% |
| C=CCN1C(=O)C2(C(C#N)=C(N)Oc3n[nH]c(CCC)c32)c2ccccc21 (configuration not stated) | 100% (inactive) | 99.8% | 102% | 97.4% (inactive) | 100% | 98.3% | 100% (inactive) | 102% (inactive) | 100% (inactive) | 98.1% | 102% |

Source: PubChem BioAssay
